Here are results for six compounds from ChEMBL document CHEMBL2203264, “Optimization of imidazo[4,5-b]pyridine-based kinase inhibitors: identification of a dual FLT3/Aurora kinase inhibitor as an orally bioavailable preclinical development candidate for the treatment of acute myeloid leukemia” (J Med Chem, 2012).

Data set [1] deals with T1, Receptor-type tyrosine-protein kinase FLT3 (Homo sapiens, UniProt P36888).
T1 sequence (P36888 whole entry): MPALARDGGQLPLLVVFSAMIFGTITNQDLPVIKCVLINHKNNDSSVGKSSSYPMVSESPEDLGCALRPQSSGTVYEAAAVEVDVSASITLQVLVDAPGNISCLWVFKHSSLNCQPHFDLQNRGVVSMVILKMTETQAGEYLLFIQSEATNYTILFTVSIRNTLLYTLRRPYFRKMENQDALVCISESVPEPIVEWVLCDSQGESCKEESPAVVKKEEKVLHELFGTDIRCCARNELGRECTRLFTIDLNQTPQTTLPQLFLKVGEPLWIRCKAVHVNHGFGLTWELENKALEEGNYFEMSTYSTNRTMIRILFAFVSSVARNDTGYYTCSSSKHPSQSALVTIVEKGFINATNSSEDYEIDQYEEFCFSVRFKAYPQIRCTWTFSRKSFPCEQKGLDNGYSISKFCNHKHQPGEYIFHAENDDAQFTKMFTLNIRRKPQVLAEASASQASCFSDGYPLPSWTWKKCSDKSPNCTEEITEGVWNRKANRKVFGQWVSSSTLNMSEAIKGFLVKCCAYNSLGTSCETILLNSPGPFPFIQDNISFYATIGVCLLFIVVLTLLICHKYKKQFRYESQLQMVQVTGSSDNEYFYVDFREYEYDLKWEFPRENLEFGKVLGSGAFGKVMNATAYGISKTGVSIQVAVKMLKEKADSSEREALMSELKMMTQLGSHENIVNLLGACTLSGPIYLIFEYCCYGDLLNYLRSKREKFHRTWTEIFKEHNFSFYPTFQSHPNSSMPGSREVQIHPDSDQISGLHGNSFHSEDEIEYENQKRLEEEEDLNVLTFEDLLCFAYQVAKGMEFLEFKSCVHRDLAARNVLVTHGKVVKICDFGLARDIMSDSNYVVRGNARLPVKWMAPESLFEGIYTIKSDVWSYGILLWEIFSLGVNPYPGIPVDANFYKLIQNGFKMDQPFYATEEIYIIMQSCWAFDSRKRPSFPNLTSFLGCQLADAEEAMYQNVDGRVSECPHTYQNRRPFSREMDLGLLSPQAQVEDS

For the next data set, the target named is hERG (KCNH2) (Homo sapiens, UniProt Q12809). The data set can be described thus: Inhibition of human ERG at 10 uM by cell-based electrophysiology assay.
hERG (KCNH2), sequence (Q12809 whole entry): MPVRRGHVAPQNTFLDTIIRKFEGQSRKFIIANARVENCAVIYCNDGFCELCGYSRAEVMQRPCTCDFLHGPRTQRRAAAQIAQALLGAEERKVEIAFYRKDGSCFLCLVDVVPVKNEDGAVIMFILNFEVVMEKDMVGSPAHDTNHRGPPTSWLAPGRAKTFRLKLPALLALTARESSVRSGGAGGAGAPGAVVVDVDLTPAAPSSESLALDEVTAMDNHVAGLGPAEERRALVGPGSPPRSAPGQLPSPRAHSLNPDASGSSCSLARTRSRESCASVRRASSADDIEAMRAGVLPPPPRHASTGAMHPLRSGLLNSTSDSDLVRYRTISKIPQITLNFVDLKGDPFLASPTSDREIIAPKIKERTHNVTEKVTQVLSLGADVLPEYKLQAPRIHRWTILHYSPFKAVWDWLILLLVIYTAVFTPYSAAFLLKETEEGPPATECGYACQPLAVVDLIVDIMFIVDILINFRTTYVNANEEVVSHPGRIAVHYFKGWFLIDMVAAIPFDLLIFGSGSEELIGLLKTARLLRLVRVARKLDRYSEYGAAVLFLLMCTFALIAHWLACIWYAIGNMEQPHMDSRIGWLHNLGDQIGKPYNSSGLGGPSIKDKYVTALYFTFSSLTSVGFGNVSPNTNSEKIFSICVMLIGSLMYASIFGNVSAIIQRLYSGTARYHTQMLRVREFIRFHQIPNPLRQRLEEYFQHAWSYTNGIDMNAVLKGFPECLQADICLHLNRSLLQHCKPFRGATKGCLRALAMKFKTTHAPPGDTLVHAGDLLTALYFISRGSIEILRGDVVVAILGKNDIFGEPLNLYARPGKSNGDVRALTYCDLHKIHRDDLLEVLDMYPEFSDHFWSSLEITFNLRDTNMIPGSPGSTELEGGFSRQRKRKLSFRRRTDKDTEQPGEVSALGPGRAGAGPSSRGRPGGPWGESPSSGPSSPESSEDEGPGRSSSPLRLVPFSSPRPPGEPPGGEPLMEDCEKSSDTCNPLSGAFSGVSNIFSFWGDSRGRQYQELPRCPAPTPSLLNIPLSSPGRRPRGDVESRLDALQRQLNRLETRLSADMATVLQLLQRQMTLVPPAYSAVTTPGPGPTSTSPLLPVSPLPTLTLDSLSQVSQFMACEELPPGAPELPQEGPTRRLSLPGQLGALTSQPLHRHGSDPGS
Data set [2] is described as follows: Metabolic stability in human liver microsomes assessed as parent compound metabolism after 30 mins by LC-MS analysis. Type of data set: ADME, Microsome. The settings on record: read-out: Drug metabolism. The procedure, abridged: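 Test compound at 10 μM with pooled mixed-gender human liver microsomes (1 mg/mL protein), NADPH 1 mM, UDPGA 2.5 mM and MgCl2 3 mM in 10 mM PBS at 37 °C for 0 and 30 min. Controls omit NADPH/UDPGA. Compound remaining measured by LC–MS; reported as percent of parent metabolized at 30 min.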
(In general: Liver microsomes are a subcellular fraction often used to study metabolism.)

Data set [3] is described as follows: Metabolic stability in mouse liver microsomes assessed as parent compound metabolism after 30 mins by LC-MS analysis. It counts as ADME, Microsome. The note with it: read-out: Drug metabolism. The procedure, abridged: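 Male CD1 mouse liver microsomes (1 mg/mL protein) incubated with 10 μM compound plus NADPH 1 mM, UDPGA 2.5 mM and MgCl2 3 mM in 10 mM PBS at 37 °C for 0 and 30 min. NADPH/UDPGA-free controls included. LC–MS quantitation of remaining compound; reported as percent parent metabolized after 30 min.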

Data set [4] in a line: Binding affinity to FLT3 ITD mutant.
A further data set has as its target T2, Aurora kinase A (Homo sapiens, UniProt O14965).
T2 sequence (O14965 whole entry): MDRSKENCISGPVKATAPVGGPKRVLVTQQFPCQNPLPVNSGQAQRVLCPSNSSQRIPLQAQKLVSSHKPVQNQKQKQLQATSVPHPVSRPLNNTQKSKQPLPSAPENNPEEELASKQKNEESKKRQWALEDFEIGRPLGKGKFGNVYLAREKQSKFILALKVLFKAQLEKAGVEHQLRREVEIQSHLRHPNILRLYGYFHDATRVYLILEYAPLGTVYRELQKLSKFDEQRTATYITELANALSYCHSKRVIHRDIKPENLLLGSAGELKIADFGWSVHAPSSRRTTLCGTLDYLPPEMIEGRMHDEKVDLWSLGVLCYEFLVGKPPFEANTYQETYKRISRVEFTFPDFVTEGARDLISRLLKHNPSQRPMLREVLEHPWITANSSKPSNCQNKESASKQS
The data set can be described thus: Inhibition of GST-tagged human Aurora A kinase expressed in baculovirus system.

The subject of a further data set is SW-620. The data set can be described thus: cells. The settings on record: Homo sapiens, SW-620, 72 h.
The target of data set [5] is Voltage-gated inwardly rectifying potassium channel KCNH2 (Homo sapiens, UniProt Q12809). The data set can be described thus: Inhibition of human ERG by cell-based electrophysiology assay.
Voltage-gated inwardly rectifying potassium channel KCNH2, sequence (Q12809 whole entry): as the sequence (Q12809 whole entry) above

One may read the Kd as the equilibrium constant for the complex coming apart. As a reminder, the inhibition is the share of the control response that was lost under treatment. Lower therefore signals a weak effect. The IC50 is the concentration that inhibits the measured activity by half. A higher IC50 goes with a need for much substance. The GI50 is the concentration giving 50% growth inhibition. A low value points to greater sensitivity of the cells.

Turning to `Cc1cc(CN2CCN(c3c(Br)cnc4nc(-c5ccc(N6CCN(C)CC6)cc5)[nH]c34)CC2)no1`, the Kd in data set [1] was found to be 1.2 nM; in data set [4], 4.9 nM. At hERG (KCNH2), this compound gave an inhibition at 10 µM of 75%. In addition, the metabolised at 0.5 h in data set [2] came out at 86%; in data set [3], 36%.
Consider `Cc1cc(CN2CCN(c3c(Br)cnc4[nH]c(-c5cncn5C)nc34)CC2)no1`, for which the Kd in data set [1] stood at 14 nM; in data set [4] it was 62 nM. This compound also gave an IC50 against Aurora kinase A of 15 nM. The GI50 with SW-620 is 2180 nM.
With `Cc1cc(CN2CCN(c3c(Cl)cnc4[nH]c(-c5cccc(N6CCN(C)CC6)c5)nc34)CC2)no1`, the results for the Kd in data set [1] and in data set [4] were 5.4 nM and 26 nM, respectively. Further, the IC50 is 26 nM on Aurora kinase A and 9500 nM in data set [5]. Also, the metabolised at 0.5 h worked out at 24% in data set [2] and 40% in data set [3]. This compound also yielded a GI50 in the data set on SW-620 of 667 nM.
`Cc1nn(C)cc1-c1nc2c(N3CCN(Cc4cncnc4)CC3)c(Cl)cnc2[nH]1`: the Kd amounted to 5.9 nM in data set [1] and 15 nM in data set [4]. At Aurora kinase A, the IC50 came to 22 nM. On hERG (KCNH2), this compound had an inhibition at 10 µM of 32%. Moreover, the metabolised at 0.5 h in data set [2] was determined as 50%; in data set [3], 78%. For the same compound, the GI50 with SW-620 was determined as 950 nM.
As for `Cc1cc(CN2CCN(c3c(Cl)cnc4[nH]c(-c5cn(C)nc5C)nc34)CC2)no1`, the Kd came out at 2.4 nM in data set [1] and 10 nM in data set [4]. Also, the IC50 on Aurora kinase A was found to be 13 nM; in data set [5], 6300 nM. The metabolised at 0.5 h in data set [2] stood at 38%; in data set [3] it was 48%. The compound further displayed a GI50 in the data set on SW-620 of 597 nM.
With `Cc1cc(CN2CCN(c3c(Cl)cnc4[nH]c(-c5cnn(C)c5)nc34)CC2)no1`, the Kd in data set [1] came out at 12 nM; in data set [4], 66 nM. Also, at Aurora kinase A, the IC50 came out at 45 nM. For the same compound, the concentration for 50% growth inhibition (GI50) in the data set with SW-620 was found to be 1800 nM.
